Results published in ChEMBL document CHEMBL2401696, “Stereoselective synthesis and anti-proliferative effects on prostate cancer evaluation of 5-substituted-3,4-diphenylfuran-2-ones” (Eur J Med Chem, 2013).
Activity calls are given as the source filed them. The calls are words filed in the database; no cut-off is given here.

Legend:
DU-145 [1] = test: Antiproliferative activity against human DU145 cells after 72 hrs by MTT assay; type: functional, cell-based; settings: DU-145, 72 h
Procedure, shortened: (§1)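 Cells (PC3 and its PCDNA- and SKP2-transfected lines, DU145) grown in RPMI 1640 with 10% FBS; G418 added for transfected lines. Exponential cells seeded 1 × 10⁴/well, 24 h at 37 °C, then fresh medium with compounds at several concentrations for 72 h. MTT 1–3 h at 37 °C, dissolved in 4% HCl/96% isopropanol, absorbance 570 nm. Triplicate per concentration; IC50 from dose–response curves.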

[2] = biological target: T1, Prostaglandin G/H synthase 2 (Ovis aries) (UniProt P79208); test: Inhibition of ovine COX-2 assessed as using arachidonic acid as substrate at 10 uM preincubated for 5 mins prior to substrate addition measured after 2 hrs by enzyme immunoassay relative to control; settings: in the assay text read “after 2 mins” for “after 2 hrs”
T1 sequence (whole entry): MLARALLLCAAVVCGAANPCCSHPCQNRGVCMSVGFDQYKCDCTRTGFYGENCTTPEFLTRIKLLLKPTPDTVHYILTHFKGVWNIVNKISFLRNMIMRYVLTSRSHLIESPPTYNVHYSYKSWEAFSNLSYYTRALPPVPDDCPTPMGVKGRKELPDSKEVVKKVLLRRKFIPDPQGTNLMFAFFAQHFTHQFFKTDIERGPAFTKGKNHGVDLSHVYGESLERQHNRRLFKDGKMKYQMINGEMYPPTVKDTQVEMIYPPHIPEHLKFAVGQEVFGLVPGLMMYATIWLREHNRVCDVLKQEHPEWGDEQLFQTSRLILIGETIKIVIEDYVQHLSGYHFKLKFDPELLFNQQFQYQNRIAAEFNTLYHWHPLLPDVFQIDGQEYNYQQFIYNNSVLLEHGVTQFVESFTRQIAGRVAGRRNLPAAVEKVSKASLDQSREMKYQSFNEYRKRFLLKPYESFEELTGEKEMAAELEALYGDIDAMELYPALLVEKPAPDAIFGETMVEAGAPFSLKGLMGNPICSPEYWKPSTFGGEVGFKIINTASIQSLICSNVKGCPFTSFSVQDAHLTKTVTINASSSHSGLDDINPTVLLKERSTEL
Procedure, shortened: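 Ovine COX-1 or COX-2 with heme in 0.1 M Tris-HCl pH 8.0, 5 mM EDTA, 2 mM phenol; compound (0.001–100 µM final, DMSO stocks) preincubated 5 min at 37 °C, then arachidonic acid added, stopped with 1 M HCl after 2 min. PGF2α (SnCl2 reduction) quantified by competitive EIA at 412 nm; % inhibition vs controls; mean of two determinations.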

[3] = biological target: T2, Prostaglandin G/H synthase 2 (Ovis aries, UniProt P79208); test: Inhibition of ovine COX-2 assessed as using arachidonic acid as substrate preincubated for 5 mins prior to substrate addition measured […] by enzyme immunoassay
T2 sequence (P79208 whole entry): T1 sequence (whole entry)

PC-3 [4] = test: Antiproliferative activity against human PC3 cells after 72 hrs by MTT assay; type: functional, cell-based; settings: PC-3, 72 h; procedure, shortened: as §1
[5] = biological target: T3, Prostaglandin G/H synthase 1 (Ovis aries) (UniProt P05979); test: Inhibition of ovine COX-1 assessed as using arachidonic acid as substrate at 10 uM preincubated for 5 mins prior to substrate addition […] by enzyme immunoassay relative to control
T3 sequence (whole entry): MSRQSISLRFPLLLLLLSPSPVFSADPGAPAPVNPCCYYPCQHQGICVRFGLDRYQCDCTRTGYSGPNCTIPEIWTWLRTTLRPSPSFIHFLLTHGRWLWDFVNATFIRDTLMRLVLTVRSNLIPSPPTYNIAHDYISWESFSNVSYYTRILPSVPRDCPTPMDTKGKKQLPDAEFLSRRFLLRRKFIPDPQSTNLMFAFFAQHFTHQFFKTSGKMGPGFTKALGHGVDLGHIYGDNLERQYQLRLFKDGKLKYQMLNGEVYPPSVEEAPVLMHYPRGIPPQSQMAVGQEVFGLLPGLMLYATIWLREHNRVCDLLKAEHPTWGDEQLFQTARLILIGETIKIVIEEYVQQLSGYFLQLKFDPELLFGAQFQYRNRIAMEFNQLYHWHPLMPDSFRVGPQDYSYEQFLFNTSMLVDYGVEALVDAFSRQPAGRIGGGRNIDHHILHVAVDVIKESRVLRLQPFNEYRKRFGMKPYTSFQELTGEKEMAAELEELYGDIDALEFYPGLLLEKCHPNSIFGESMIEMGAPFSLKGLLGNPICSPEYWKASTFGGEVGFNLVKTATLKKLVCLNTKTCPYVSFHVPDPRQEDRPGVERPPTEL

PC-3 [6] = test: Antiproliferative activity against human PC3 cells expressing SKP2 after 72 hrs by MTT assay; type: functional, cell-based; settings: PC-3, 72 h; procedure, shortened: as §1
PC-3 [7] = test: Antiproliferative activity against human PC3 cells expressing PCDNA after 72 hrs by MTT assay; type: functional, cell-based; settings: PC-3, 72 h; procedure, shortened: as §1
[8] = biological target: T1, Prostaglandin G/H synthase 2 (Ovis aries); test: Inhibition of ovine COX-2 assessed as using arachidonic acid as substrate at 10 uM preincubated for 5 mins prior to substrate addition measured after 2 mins by enzyme immunoassay relative to control
[9] = biological target: T4, Prostaglandin G/H synthase 1 (Ovis aries, UniProt P05979); test: Inhibition of ovine COX-1 assessed as using arachidonic acid as substrate preincubated for 5 mins prior to substrate addition […] by enzyme immunoassay
T4 sequence (P05979 whole entry): T3 sequence (whole entry)

DU-145 [10] = test: Cell cycle arrest in human DU145 cells assessed as accumulation at G2/M phase at 15 uM after 12 hrs by propidium iodide staining-based flow cytometric analysis (reference value: 10.97%); type: functional
DU-145 [11] = test: Cell cycle arrest in human DU145 cells assessed as accumulation at G0/G1 phase at 5 uM after 12 hrs by propidium iodide staining-based flow cytometric analysis (reference value: 40.91%); type: functional
DU-145 [12] = test: Cell cycle arrest in human DU145 cells assessed as accumulation at G0/G1 phase after 12 hrs by propidium iodide staining-based flow cytometric analysis; type: functional
DU-145 [13] = test: Induction of apoptosis in human DU145 cells assessed as chromosomal condensation at 5 to 20 uM after 48 hrs by DAPI staining-based fluorescence microscopic analysis; type: functional, cell-based
Procedure, shortened: (§2)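 DU145 seeded 2 × 10⁴ per 60-mm plate, 24 h, then treated 48 h; PBS-washed twice, fixed 3.7% paraformaldehyde 10 min at room temperature, DAPI-stained 10 min at room temperature; nuclei scored for chromatin condensation and apoptotic bodies.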

DU-145 [14] = test: Cell cycle arrest in human DU145 cells assessed as accumulation at S phase at 5 uM after 12 hrs by propidium iodide staining-based flow cytometric analysis (reference value: 44.93%); type: functional
DU-145 [15] = test: Cell cycle arrest in human DU145 cells assessed as accumulation at G0/G1 phase at 15 uM after 12 hrs by propidium iodide staining-based flow cytometric analysis (reference value: 40.91%); type: functional
DU-145 [16] = test: Induction of apoptosis in human DU145 cells assessed as formation of apoptotic bodies at 5 to 20 uM after 48 hrs by DAPI staining-based fluorescence microscopic analysis; type: functional, cell-based; procedure, shortened: as §2
DU-145 [17] = test: Cell cycle arrest in human DU145 cells assessed as accumulation at G2/M phase at 5 uM after 12 hrs by propidium iodide staining-based flow cytometric analysis (reference value: 10.97%); type: functional
DU-145 [18] = test: Cell cycle arrest in human DU145 cells assessed as accumulation at S phase at 15 uM after 12 hrs by propidium iodide staining-based flow cytometric analysis (reference value: 44.93%); type: functional
DU-145 [19] = test: Cell cycle arrest in human DU145 cells assessed as accumulation at G0/G1 phase at 20 uM after 12 hrs by propidium iodide staining-based flow cytometric analysis (reference value: 40.91%); type: functional
DU-145 [20] = test: Cell cycle arrest in human DU145 cells assessed as accumulation at G2/M phase at 20 uM after 12 hrs by propidium iodide staining-based flow cytometric analysis (reference value: 10.97%); type: functional
DU-145 [21] = test: Cell cycle arrest in human DU145 cells assessed as accumulation at S phase at 20 uM after 12 hrs by propidium iodide staining-based flow cytometric analysis (reference value: 44.93%); type: functional

Structure (SMILES)	IC50 (DU-145 [1])	inhibition [2]	IC50 [3]	IC50 (PC-3 [4])	inhibition [5]	IC50 (PC-3 [6])	IC50 (PC-3 [7])	inhibition [8]	further results
COc1ccccc1/C=C1\OC(=O)C(c2ccc(F)cc2)=C1c1ccc(S(C)(=O)=O)cc1	> 50 µM	45.6%	13.9 µM	> 50 µM	inactive	25.1 µM	18.2 µM	–	–
CS(=O)(=O)c1ccc(C2=C(c3ccccc3Cl)C(=O)O/C2=C\c2ccc(Cl)cc2)cc1	–	–	–	–	inactive	> 50 µM	> 50 µM	32.7%	–
COc1ccccc1/C=C1\OC(=O)C(c2ccccc2)=C1c1ccc(S(C)(=O)=O)cc1	–	–	3 µM	–	71%	> 90 µM	> 80 µM	72.6%	IC50 [9]: 3.1 µM
CS(=O)(=O)c1ccc(C2=C(c3ccccc3Cl)C(=O)O/C2=C\c2ccccc2)cc1	> 50 µM	59.1%	7.3 µM	> 50 µM	–	5.48 µM	> 50 µM	–	–
CC(C)=C1OC(=O)C(c2ccccc2Cl)=C1c1ccc(S(C)(=O)=O)cc1	> 50 µM	–	–	> 50 µM	18.6%	15.4 µM	40.5 µM	24.1%	–
COc1ccccc1/C=C1\OC(=O)C(c2ccccc2Cl)=C1c1ccc(S(C)(=O)=O)cc1	> 50 µM	–	14.6 µM	> 50 µM	inactive	45.8 µM	25.5 µM	44.2%	–
CS(=O)(=O)c1ccc(C2=C(c3ccc(F)cc3)C(=O)OC2)cc1	–	66.9%	9.2 µM	–	28.5%	> 50 µM	> 50 µM	–	–
COC1(C)OC(=O)C(c2ccccc2Cl)=C1c1ccc(S(C)(=O)=O)cc1 (stereo not given)	25 µM	43.3%	12.1 µM	20 µM	–	5.09 µM	5.17 µM	–	Activity (DU-145 [10]): 7.53%; Activity (DU-145 [11]): 42.22%; Activity (DU-145 [12]): Dose-dependent effect; Activity (DU-145 [13]): Active; Activity (DU-145 [14]): 43.24%; Activity (DU-145 [15]): 60%; Activity (DU-145 [16]): Active; Activity (DU-145 [17]): 10.97%; Activity (DU-145 [18]): 29.17%; Activity (DU-145 [19]): 64.51%; Activity (DU-145 [20]): 6.28%; Activity (DU-145 [21]): 27.26%
COc1ccc(/C=C2\OC(=O)C(c3ccccc3)=C2c2ccc(S(C)(=O)=O)cc2)cc1	–	16.7%	–	–	65.9%	> 50 µM	> 50 µM	–	IC50 [9]: 8.2 µM
COc1cc(/C=C2\OC(=O)C(c3ccc(F)cc3)=C2c2ccc(S(C)(=O)=O)cc2)ccc1O	> 50 µM	43.6%	17.6 µM	> 50 µM	–	10.7 µM	> 50 µM	–	–
COc1ccc(/C=C2\OC(=O)C(c3ccccc3Cl)=C2c2ccc(S(C)(=O)=O)cc2)cc1	–	inactive	–	–	61.2%	> 50 µM	> 50 µM	–	IC50 [9]: 8.5 µM
CS(=O)(=O)c1ccc(C2=C(c3ccccc3Cl)C(=O)O/C2=C\c2cccc([N+](=O)[O-])c2)cc1	–	–	7.1 µM	–	7.01%	> 50 µM	> 50 µM	59.2%	–
